Results reported in ChEMBL document CHEMBL1177876, “Design and synthesis of 10-alkoxy-5, 6-dihydro-triazolo[4,3-d]benzo[f][1,4]oxazepine derivatives with anticonvulsant activity” (Eur J Med Chem, 2010).
Calls of active or inactive are those of the source.

Key:
Mus musculus [1] = assay: Anticonvulsant activity in mouse assessed as protection against maximal electroshock-induced seizures at 30 mg/kg, ip measured after 4 hrs; assay type: functional, organism-based; design: dose 30 mg/kg
In short: (§1)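 Phase-I MES screen in KunMing mice, 18–22 g. Compounds dissolved in DMSO and given i.p. at 30, 100 or 300 mg/kg. The MES test followed the NIH ADD protocol and was read at 0.5 h and 4 h after dosing. Six mice per group, scored as number protected/number tested.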

Mus musculus [2] = assay: Anticonvulsant activity in ip dosed mouse assessed as protection against maximal electroshock-induced seizures; assay type: functional
In short: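 KunMing mice, 18–22 g, compounds in DMSO, given i.p. at a range of doses, groups of 10. MES test per NIH ADD program. Read-out was seizure protection, with at least three points in the 10–90% range.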

Mus musculus [3] = species: Mus musculus; assay: Protective index, ratio of TD50 for mouse by rotarod test to ED50 for mouse by MES test; assay type: functional
Mus musculus [4] = assay: Anticonvulsant activity in mouse assessed as protection against maximal electroshock-induced seizures at 300 mg/kg, ip measured after 4 hrs; assay type: functional, organism-based; design: dose 300 mg/kg; in short: as §1
[5] = Neurotoxicity in ip dosed mouse assessed as time spent on rotarod by rotarod test; assay type: toxicity, organism-based; conditions: in vivo
In short: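 Rotarod neurotoxicity in KunMing mice, 18–22 g, compounds in DMSO given i.p. Mice were pretrained on a 3.2 cm diameter rod at 10 rpm. Toxicity was defined as failure to stay on the rod for at least 1 min in each trial.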

Mus musculus [6] = assay: Anticonvulsant activity in mouse assessed as protection against maximal electroshock-induced seizures at 100 mg/kg, ip measured after 4 hrs; assay type: functional, organism-based; design: dose 100 mg/kg; in short: as §1
Mus musculus [7] = assay: Anticonvulsant activity in mouse assessed as protection against maximal electroshock-induced seizures at 10 mg/kg, ip measured after 4 hrs; assay type: functional, organism-based; design: dose 10 mg/kg
Mus musculus [8] = assay: Anticonvulsant activity in mouse assessed as protection against maximal electroshock-induced seizures at 100 mg/kg, ip measured after 0.5 hrs; assay type: functional, organism-based; design: dose 100 mg/kg; in short: as §1
Mus musculus [9] = assay: Anticonvulsant activity in mouse assessed as protection against maximal electroshock-induced seizures at 10 mg/kg, ip measured after 0.5 hrs; assay type: functional, organism-based; design: dose 10 mg/kg
Mus musculus [10] = assay: Anticonvulsant activity in mouse assessed as protection against maximal electroshock-induced seizures at 30 mg/kg, ip measured after 0.5 hrs; assay type: functional, organism-based; design: dose 30 mg/kg; in short: as §1

| Structure (SMILES) | Activity (Mus musculus [1]) | ED50 (Mus musculus [2]) [mg/kg] | PI (Mus musculus [3]) | Activity (Mus musculus [4]) | TD50 [5] [mg/kg] | Activity (Mus musculus [6]) | Activity (Mus musculus [7]) | Activity (Mus musculus [8]) | Activity (Mus musculus [9]) | Activity (Mus musculus [10]) |
| --- | --- | --- | --- | --- | --- | --- | --- | --- | --- | --- |
| CCCOc1ccc2c(c1)-c1nncn1CCO2 | inactive | 19 | 2.9 | inactive | 54.8 | inactive | inactive | Active | – | – |
| CCCCCOc1ccc2c(c1)-c1nncn1CCO2 | inactive | 15.8 | 3.8 | inactive | 60 | inactive | inactive | Active | Active | – |
| Clc1cccc(COc2ccc3c(c2)-c2nncn2CCO3)c1 | inactive | 82.2 | 1.5 | inactive | 127 | inactive | inactive | Active | – | – |
| COc1ccc2c(c1)-c1nncn1CCO2 | inactive | > 100 | – | inactive | – | inactive | inactive | – | – | – |
| c1ccc(COc2ccc3c(c2)-c2nncn2CCO3)cc1 | inactive | 16.4 | 4.6 | inactive | 76 | inactive | inactive | Active | – | Active |
| CCCCCCCCOc1ccc2c(c1)-c1nncn1CCO2 | inactive | 11 | 5.8 | inactive | 63.4 | inactive | inactive | Active | Active | – |
| Cc1ccc(COc2ccc3c(c2)-c2nncn2CCO3)cc1 | inactive | > 100 | – | inactive | – | inactive | inactive | Active | – | – |
| Fc1ccccc1COc1ccc2c(c1)-c1nncn1CCO2 | inactive | 18 | 5.1 | inactive | 91.3 | inactive | inactive | Active | – | Active |
| Fc1ccc(COc2ccc3c(c2)-c2nncn2CCO3)cc1 | inactive | 27.4 | 2.3 | inactive | 63.4 | inactive | inactive | Active | – | – |
| Brc1ccc(COc2ccc3c(c2)-c2nncn2CCO3)cc1 | inactive | > 100 | – | inactive | – | inactive | inactive | Active | – | – |
